Data as given in ChEMBL document CHEMBL1795280, “Design, synthesis and activity of a potent, selective series of N-aryl pyridinone inhibitors of p38 kinase” (Bioorg Med Chem Lett, 2011).
Blank lines part the entries; values can stand above or below the compound they belong to. The source made the active and inactive calls. No cut-off for these calls is given here.

Legend:
[1] = target: T1, Mitogen-activated protein kinase 14 (Homo sapiens, UniProt Q16539); test: Inhibition of p38alpha assessed as phosphorylation of […] after 60 mins by fluorescence assay
T1 sequence (Q16539 whole entry): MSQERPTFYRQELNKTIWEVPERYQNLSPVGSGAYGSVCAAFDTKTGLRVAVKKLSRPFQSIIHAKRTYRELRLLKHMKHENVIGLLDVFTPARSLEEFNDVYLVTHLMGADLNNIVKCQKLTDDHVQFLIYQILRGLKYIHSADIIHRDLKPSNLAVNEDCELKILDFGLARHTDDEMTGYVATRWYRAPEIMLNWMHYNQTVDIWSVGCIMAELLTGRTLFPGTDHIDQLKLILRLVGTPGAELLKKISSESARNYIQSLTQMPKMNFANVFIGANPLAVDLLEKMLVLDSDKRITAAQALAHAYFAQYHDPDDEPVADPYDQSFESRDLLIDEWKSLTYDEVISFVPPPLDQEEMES
In short: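 Cascade assay in which activated p38α (6 pM final) activates unactivated MK2 (1 nM), which phosphorylates FITC-labelled Hsp27 peptide (1 nM) with […]. Inhibitor 0.2–10,000 nM. Room temperature, 60 min, EDTA quench. Phospho-peptide quantified by Caliper LabChip; IC50.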

[2] = tested on: PBMC; test: Antiinflammatory activity in human PBMC assessed as inhibition of LPS-induced TNFalpha production treated 1 hr before LPS challenge measured after 18 hrs; assay type: functional, cell-based
In short: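 PBMCs isolated by Ficoll from heparinized blood of two healthy donors, in DMEM with 5% endotoxin-free FBS, 2.5 × 10⁵ cells/well. Pretreated 1 h with compound (0.0001–25 µM range), then stimulated 18 h with 22 ng/ml LPS. Final DMSO 0.25%. Secreted TNFα measured by MSD; IC50 reported.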

[3] = Metabolic stability in human liver microsomes assessed as compound remaining at 2 uM after 45 mins by LC/MS analysis; assay type: ADME, Microsome; conditions: read-out: Stability
[4] = Metabolic stability in rat liver microsomes assessed as compound remaining at 2 uM after 45 mins by LC/MS analysis; assay type: ADME, Microsome; conditions: read-out: Stability
[5] = tested on: Rattus norvegicus; test: Antiinflammatory activity in Lewis rat assessed as inhibition of LPS-induced TNFalpha production at 5 mg/kg, po administered 4 hrs before LPS challenge by ELISA; assay type: functional
In short: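 Adult male Lewis rats (225–250 g), fasted 18 h with free access to water. Compound or vehicle given by oral gavage (1 mL). LPS (E. coli 0111:B4) given 1 mg/kg i.v. in saline 2, 4 or 6 h later. Serum taken by cardiac puncture 90 min after LPS. TNFα quantified against a recombinant rat TNF standard curve with a four-parameter fit. Two vehicle groups per experiment, three experiments.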

[6] = target: Tyrosine-protein kinase BTK (Homo sapiens) (UniProt Q06187); test: Inhibition of BTK at 10 uM
[7] = Clearance in iv and po dosed Sprague-Dawley rat; assay type: ADME, organism-based; conditions: in vivo
[8] = Half life in iv and po dosed Sprague-Dawley rat; assay type: ADME, organism-based; conditions: in vivo
[9] = Bioavailability in Sprague-Dawley rat at 5 mg/kg, po; assay type: ADME, organism-based; conditions: in vivo
[10] = Solubility of the compound; assay type: physicochemical
[11] = tested on: Rattus norvegicus; test: Antiarthritic activity in Lewis rat assessed as inhibition of streptococal cell wall-induced increase of paw volume at 60 mg/kg, po qd for 10 days administered 10 days after streptococal cell wall challenge by displacement plethysmometer analysis; assay type: functional; conditions: 240 h
In short: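 Female Lewis rats given intraperitoneal group A streptococcal cell wall peptidoglycan-polysaccharide ([…] bodyweight). Only animals developing the acute phase were treated. Oral gavage (0.5 mL) daily from day 10 to day 21 post-SCW, with methylcellulose/Tween 20 vehicle as comparison. Four to eight animals per group, two paw volumes per animal. Paw volume measured on day 21 by water displacement plethysmometer.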

[12] = target: Cyclin-dependent kinase 2 (Homo sapiens) (UniProt P24941); test: Inhibition of CDK2 at 10 uM
[13] = target: Aurora kinase A (Homo sapiens) (UniProt O14965); test: Inhibition of AURKA at 10 uM
[14] = target: Epidermal growth factor receptor (Homo sapiens) (UniProt P00533); test: Inhibition of EGFR at 10 uM
[15] = target: Vascular endothelial growth factor receptor 1 (Homo sapiens) (UniProt P17948); test: Inhibition of FLT1 at 10 uM
Chain of Vascular endothelial growth factor receptor 1 (Homo sapiens) (P17948 whole entry): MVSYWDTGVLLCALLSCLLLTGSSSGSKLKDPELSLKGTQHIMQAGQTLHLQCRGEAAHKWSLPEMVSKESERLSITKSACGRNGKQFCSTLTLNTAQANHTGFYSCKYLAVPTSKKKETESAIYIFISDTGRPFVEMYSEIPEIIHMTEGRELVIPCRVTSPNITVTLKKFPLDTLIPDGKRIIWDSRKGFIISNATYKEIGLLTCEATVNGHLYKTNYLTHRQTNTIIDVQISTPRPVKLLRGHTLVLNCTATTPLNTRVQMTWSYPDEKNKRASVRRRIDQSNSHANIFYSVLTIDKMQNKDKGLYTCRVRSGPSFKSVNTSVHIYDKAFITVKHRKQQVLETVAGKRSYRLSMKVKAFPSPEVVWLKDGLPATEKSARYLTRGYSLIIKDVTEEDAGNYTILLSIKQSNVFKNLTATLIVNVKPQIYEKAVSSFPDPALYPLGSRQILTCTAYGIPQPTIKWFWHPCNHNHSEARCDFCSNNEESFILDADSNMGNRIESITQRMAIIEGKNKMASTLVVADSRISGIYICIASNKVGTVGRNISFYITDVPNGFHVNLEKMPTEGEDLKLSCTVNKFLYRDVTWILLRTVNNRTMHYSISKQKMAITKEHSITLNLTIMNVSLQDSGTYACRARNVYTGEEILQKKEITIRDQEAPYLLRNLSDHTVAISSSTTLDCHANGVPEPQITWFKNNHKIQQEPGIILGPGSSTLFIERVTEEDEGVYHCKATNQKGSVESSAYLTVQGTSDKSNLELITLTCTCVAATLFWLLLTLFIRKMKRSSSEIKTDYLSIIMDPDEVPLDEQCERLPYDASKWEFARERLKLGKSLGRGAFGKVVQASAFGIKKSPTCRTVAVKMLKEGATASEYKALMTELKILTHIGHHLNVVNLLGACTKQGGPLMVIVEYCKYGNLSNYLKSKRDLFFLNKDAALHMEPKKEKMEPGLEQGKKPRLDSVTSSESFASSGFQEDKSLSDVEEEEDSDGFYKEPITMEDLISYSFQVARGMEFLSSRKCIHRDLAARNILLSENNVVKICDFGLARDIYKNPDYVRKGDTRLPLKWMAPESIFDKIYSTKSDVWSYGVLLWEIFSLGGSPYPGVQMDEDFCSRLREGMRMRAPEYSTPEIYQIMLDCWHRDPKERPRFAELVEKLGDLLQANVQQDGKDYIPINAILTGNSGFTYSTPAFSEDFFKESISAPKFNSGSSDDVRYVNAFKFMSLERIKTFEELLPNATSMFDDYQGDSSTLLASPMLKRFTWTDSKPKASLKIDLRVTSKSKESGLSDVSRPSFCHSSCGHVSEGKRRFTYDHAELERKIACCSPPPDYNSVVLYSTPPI

[16] = target: Mitogen-activated protein kinase 3 (Homo sapiens) (UniProt P27361); test: Inhibition of ERK1 at 10 uM
[17] = target: Serine/threonine-protein kinase mTOR (Homo sapiens) (UniProt P42345); test: Inhibition of mTOR at 10 uM
[18] = target: Inhibitor of nuclear factor kappa-B kinase subunit beta (Homo sapiens) (UniProt O14920); test: Inhibition of IKK-beta at 10 uM
[19] = target: Interleukin-1 receptor-associated kinase 4 (Homo sapiens) (UniProt Q9NWZ3); test: Inhibition of IRAK4 at 10 uM
[20] = target: Tyrosine-protein kinase JAK1 (Homo sapiens) (UniProt P23458); test: Inhibition of JAK1 at 10 uM
Chain of Tyrosine-protein kinase JAK1 (Homo sapiens) (P23458 whole entry): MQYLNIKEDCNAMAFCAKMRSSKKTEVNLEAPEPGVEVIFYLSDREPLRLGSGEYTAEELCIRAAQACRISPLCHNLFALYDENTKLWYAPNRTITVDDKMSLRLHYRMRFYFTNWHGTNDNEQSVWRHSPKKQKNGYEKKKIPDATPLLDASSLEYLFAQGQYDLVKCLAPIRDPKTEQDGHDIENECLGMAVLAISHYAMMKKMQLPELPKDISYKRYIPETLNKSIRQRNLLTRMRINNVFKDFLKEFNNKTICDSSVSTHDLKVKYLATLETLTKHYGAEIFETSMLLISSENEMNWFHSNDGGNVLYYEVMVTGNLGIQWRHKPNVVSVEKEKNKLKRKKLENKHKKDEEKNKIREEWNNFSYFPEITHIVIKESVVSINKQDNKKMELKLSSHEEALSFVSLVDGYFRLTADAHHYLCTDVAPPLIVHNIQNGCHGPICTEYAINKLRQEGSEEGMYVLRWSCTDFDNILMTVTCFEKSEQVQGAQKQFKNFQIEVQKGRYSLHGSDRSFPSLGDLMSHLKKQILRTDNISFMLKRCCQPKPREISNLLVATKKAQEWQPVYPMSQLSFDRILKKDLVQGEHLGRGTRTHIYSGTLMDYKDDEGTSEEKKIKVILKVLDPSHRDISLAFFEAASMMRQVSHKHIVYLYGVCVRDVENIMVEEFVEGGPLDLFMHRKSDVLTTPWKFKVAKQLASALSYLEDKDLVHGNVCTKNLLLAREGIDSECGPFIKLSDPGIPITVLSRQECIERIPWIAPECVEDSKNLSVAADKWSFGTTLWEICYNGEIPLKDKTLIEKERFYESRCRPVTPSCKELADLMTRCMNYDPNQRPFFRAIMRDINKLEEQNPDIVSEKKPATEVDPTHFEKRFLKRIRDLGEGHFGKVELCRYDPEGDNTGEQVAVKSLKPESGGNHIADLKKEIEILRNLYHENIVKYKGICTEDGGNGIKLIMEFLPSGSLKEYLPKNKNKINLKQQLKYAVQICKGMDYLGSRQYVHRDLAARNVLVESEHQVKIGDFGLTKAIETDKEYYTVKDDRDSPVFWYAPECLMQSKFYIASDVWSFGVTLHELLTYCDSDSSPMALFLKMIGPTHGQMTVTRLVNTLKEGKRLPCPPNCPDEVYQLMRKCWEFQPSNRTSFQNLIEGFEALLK

[21] = target: Tyrosine-protein kinase JAK2 (Homo sapiens) (UniProt O60674); test: Inhibition of JAK2 at 10 uM
[22] = target: Tyrosine-protein kinase JAK3 (Homo sapiens) (UniProt P52333); test: Inhibition of JAK3 at 10 uM
[23] = target: Non-receptor tyrosine-protein kinase TYK2 (Homo sapiens) (UniProt P29597); test: Inhibition of TYK2 at 10 uM
Chain of Non-receptor tyrosine-protein kinase TYK2 (Homo sapiens) (P29597 whole entry): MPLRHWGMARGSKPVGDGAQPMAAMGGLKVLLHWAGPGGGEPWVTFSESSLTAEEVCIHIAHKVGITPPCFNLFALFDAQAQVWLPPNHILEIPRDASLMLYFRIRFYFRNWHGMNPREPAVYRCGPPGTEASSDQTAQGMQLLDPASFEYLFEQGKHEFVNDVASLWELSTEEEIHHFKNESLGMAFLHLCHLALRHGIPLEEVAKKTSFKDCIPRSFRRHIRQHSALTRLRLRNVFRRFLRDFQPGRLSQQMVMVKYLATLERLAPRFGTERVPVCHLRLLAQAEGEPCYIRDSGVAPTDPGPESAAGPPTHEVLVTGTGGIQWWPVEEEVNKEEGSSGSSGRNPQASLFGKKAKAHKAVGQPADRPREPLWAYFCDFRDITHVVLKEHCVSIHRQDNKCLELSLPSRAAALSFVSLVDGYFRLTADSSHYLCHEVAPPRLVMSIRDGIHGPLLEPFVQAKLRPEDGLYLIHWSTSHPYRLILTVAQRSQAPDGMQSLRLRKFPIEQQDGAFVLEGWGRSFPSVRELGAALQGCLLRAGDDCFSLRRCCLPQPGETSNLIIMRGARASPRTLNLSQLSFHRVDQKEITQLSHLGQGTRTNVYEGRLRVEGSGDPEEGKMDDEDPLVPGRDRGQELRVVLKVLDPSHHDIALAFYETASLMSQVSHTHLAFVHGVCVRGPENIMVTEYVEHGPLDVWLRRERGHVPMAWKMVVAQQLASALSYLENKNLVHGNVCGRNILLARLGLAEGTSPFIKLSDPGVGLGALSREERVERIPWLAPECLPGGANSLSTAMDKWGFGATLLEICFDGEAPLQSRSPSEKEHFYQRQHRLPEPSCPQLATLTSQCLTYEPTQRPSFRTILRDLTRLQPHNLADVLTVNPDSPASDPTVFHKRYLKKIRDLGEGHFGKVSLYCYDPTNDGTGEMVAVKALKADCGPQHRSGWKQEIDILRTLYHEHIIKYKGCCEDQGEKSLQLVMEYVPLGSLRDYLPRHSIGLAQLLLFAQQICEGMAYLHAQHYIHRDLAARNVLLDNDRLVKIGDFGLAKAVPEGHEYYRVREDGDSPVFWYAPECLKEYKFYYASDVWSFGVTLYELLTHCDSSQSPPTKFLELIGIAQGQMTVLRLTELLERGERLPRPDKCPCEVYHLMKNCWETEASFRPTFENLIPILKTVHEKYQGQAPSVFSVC

[24] = target: Vascular endothelial growth factor receptor 2 (Homo sapiens) (UniProt P35968); test: Inhibition of VEGFR2 at 10 uM
[25] = target: Tyrosine-protein kinase Lck (Homo sapiens) (UniProt P06239); test: Inhibition of LCK at 10 uM
[26] = target: Dual specificity mitogen-activated protein kinase kinase 1 (Homo sapiens) (UniProt Q02750); test: Inhibition of MEK1 at 10 uM
[27] = target: Mitogen-activated protein kinase 13 (Homo sapiens) (UniProt O15264); test: Inhibition of p38delta at 10 uM
[28] = target: Mitogen-activated protein kinase 12 (Homo sapiens) (UniProt P53778); test: Inhibition of p38-gamma at 10 uM
Chain of Mitogen-activated protein kinase 12 (Homo sapiens) (P53778 whole entry): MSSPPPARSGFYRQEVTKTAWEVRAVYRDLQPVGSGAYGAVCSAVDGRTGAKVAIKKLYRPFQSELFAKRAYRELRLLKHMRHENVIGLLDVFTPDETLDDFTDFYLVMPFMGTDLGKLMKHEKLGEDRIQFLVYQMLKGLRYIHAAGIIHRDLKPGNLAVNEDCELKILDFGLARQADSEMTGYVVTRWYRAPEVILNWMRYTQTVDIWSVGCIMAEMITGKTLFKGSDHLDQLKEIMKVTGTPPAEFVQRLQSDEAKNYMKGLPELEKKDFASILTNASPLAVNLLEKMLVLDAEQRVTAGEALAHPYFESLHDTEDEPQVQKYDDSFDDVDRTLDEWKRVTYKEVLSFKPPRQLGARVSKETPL

[29] = Inhibition of JNK at 10 uM
[30] = target: MAP kinase-activated protein kinase 2 (Homo sapiens) (UniProt P49137); test: Inhibition of MK2 at 10 uM
[31] = target: High affinity nerve growth factor receptor (Homo sapiens) (UniProt P04629); test: Inhibition of TRKA at 10 uM
[32] = Inhibition of PDGFR at 10 uM
[33] = target: RAF proto-oncogene serine/threonine-protein kinase (Homo sapiens) (UniProt P04049); test: Inhibition of c-RAF at 10 uM
Chain of RAF proto-oncogene serine/threonine-protein kinase (Homo sapiens) (P04049 whole entry): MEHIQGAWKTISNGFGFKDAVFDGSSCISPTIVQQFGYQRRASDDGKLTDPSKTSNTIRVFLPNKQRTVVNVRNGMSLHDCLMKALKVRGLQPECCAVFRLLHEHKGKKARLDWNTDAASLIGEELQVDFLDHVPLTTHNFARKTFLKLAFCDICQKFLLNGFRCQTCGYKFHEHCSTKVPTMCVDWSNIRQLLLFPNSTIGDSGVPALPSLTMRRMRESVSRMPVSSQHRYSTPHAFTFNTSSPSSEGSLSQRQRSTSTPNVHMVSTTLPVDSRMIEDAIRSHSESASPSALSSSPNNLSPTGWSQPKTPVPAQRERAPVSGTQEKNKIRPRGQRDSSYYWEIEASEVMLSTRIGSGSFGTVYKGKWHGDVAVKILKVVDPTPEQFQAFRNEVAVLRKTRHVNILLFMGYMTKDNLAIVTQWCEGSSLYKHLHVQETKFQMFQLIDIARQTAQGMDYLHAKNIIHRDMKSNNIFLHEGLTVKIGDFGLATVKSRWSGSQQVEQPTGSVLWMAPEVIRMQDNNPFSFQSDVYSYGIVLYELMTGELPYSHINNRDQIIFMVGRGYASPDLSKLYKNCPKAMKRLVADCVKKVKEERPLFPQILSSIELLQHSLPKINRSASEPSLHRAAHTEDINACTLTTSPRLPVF

[34] = target: Rho-associated protein kinase 1 (Homo sapiens) (UniProt Q13464); test: Inhibition of ROCK1 at 10 uM
[35] = target: Rho-associated protein kinase 2 (Homo sapiens) (UniProt O75116); test: Inhibition of ROCK2 at 10 uM
[36] = target: Tyrosine-protein kinase ZAP-70 (Homo sapiens) (UniProt P43403); test: Inhibition of ZAP70 at 10 uM
[37] = target: T1, Mitogen-activated protein kinase 14; test: Inhibition of p38alpha at 10 uM
[38] = target: Mitogen-activated protein kinase 11 (Homo sapiens) (UniProt Q15759); test: Inhibition of p38beta at 10 uM
[39] = Bioavailability in Sprague-Dawley rat po as suspension; conditions: in vivo

SMILES: Cc1cc(OCc2ccc(F)cc2F)c(Br)c(=O)n1-c1c(F)cc(O)cc1F
- IC50 [1]: 15 nM

SMILES: Cc1cc(OCc2ccc(F)cc2F)c(Br)c(=O)n1-c1ccc(C(=O)N(C)C)cc1
- IC50 [1]: 746 nM

SMILES: Cc1cc(OCc2ccc(F)cc2F)c(Br)c(=O)n1-c1ccc(CNC(=O)CO)cc1
- IC50 [1]: 20 nM
- IC50 [2]: 91 nM
- remaining at 0.75 h, 2 µM [3]: 88%
- remaining at 0.75 h, 2 µM [4]: 83%
- inhibition in vivo at 5 mg/kg [5]: 43%

SMILES: Cc1cc(OCc2ccc(F)cc2F)c(Br)c(=O)n1-c1c(F)cc(OCCO)cc1F
- IC50 [1]: 7 nM
- IC50 [2]: 61 nM
- remaining at 0.75 h, 2 µM [3]: 87%
- remaining at 0.75 h, 2 µM [4]: 96%
- inhibition in vivo at 5 mg/kg [5]: 44%

SMILES: Cc1cc(OCc2ccccc2)c(Br)c(=O)n1-c1c(Cl)cccc1Cl
- IC50 [1]: 30 nM

SMILES: Cc1cc(OCc2ccc(F)cc2F)c(Cl)c(=O)n1-c1c(F)cc(N2CCN(C)CC2)cc1F
- IC50 [1]: 23 nM

SMILES: Cc1cc(OCc2ccc(F)cc2F)c(Br)c(=O)n1-c1c(F)cc(N2CCN(C)CC2)cc1F
- IC50 [1]: 14 nM

Second part, led by results:

- IC50 [1]: 126 nM
SMILES: CNC(=O)c1ccc(-n2c(C)cc(OCc3ccc(F)cc3F)c(Br)c2=O)cc1

- IC50 [1]: 175 nM
SMILES: Cc1cc(OCc2ccc(F)cc2F)c(Br)c(=O)n1-c1cccc(CNC(=O)CO)c1

- IC50 [1]: 142 nM
SMILES: Cc1cc(OCc2ccc(F)cc2F)c(Br)c(=O)n1-c1ccc(CNC(N)=O)cc1

- IC50 [1]: 251 nM
SMILES: Cc1cc(OCc2ccc(F)cc2F)c(Br)c(=O)n1-c1cccc(CNC(N)=O)c1

- IC50 [1]: 122 nM
SMILES: Cc1cc(OCc2ccc(F)cc2F)c(Br)c(=O)n1-c1ccc(C(N)=O)cc1

- IC50 [1]: 681 nM
SMILES: Cc1cc(OCc2ccc(F)cc2F)c(Br)c(=O)n1-c1cccc(CN)c1

- inhibition [6]: < 50%
- IC50 [1]: 12 nM
- remaining at 0.75 h, 2 µM [3]: 100%
- remaining at 0.75 h, 2 µM [4]: 97%
- clearance [7]: 9.34 mL/min/kg
- half-life [8]: 3.4 h
- bioavailability [9]: 93%
- solubility [10]: < 10 µg/mL
- inhibition [12]: < 50%
- inhibition [13]: < 50%
- inhibition [14]: < 50%
- inhibition [15]: < 50%
- inhibition [16]: < 50%
- inhibition [17]: < 50%
- inhibition [18]: < 50%
- inhibition [19]: < 50%
- inhibition [20]: < 50%
- inhibition [21]: < 50%
- inhibition [22]: < 50%
- inhibition [23]: < 50%
- inhibition [24]: < 50%
- inhibition [25]: < 50%
- inhibition [26]: < 50%
- inhibition [27]: < 50%
- inhibition [28]: < 50%
- inhibition [29]: < 50%
- inhibition [30]: < 50%
- inhibition [31]: < 50%
- inhibition [32]: < 50%
- inhibition [33]: < 50%
- inhibition [34]: < 50%
- inhibition [35]: < 50%
- inhibition [36]: < 50%
- inhibition [37]: Active
- inhibition [38]: Active
- bioavailability [39]: 7%
SMILES: Cc1cc(OCc2ccc(F)cc2F)c(Br)c(=O)n1-c1cccc(C(N)=O)c1
- IC50 [2]: 64 nM
- inhibition in vivo at 5 mg/kg [5]: 89%
- inhibition in vivo at 60 mg/kg [11]: 40%
